Reference: ChEMBL document CHEMBL3351667, “A chemical tuned strategy to develop novel irreversible EGFR-TK inhibitors with improved safety and pharmacokinetic profiles” (J Med Chem, 2014)
pIC50: −log10 of the molar value.

Legend:
NCI-H1975 [1] = experiment: cells; assay type: functional, cell-based; conditions: Homo sapiens, NCI-H1975, 48 h
A-431 = experiment: cells; assay type: functional, cell-based; conditions: Homo sapiens, A-431, 48 h
[2] = target: Epidermal growth factor receptor (Homo sapiens, UniProt P00533);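 note: inhibition of wild-type EGFR read out by HTRF, with a 5 min incubation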
[3] = target: Epidermal growth factor receptor (Homo sapiens, UniProt P00533, T790M); assay type: protein assay
[4] = target: Receptor tyrosine-protein kinase erbB-2 (Homo sapiens, UniProt P04626); experiment: Inhibition of wild type HER2 (unknown origin) incubated for 5 mins by HTRF assay
Cytochrome P450 2C9 = Cytochrome P450 2C9 (Homo sapiens, UniProt P11712); experiment: Inhibition of CYP2C9 in human hepatic microsomes after 20 mins by LC/MS/MS method; assay type: ADME, Liver
hERG (KCNH2) [5] = target: T1, hERG (KCNH2) (Homo sapiens, UniProt Q12809); experiment: Inhibition of human ERG assessed as reduction in channel currents at 10 uM
[6] = Intrinsic clearance in dog liver microsomes assessed per mg protein at 1 uM in presence of NADPH after 0.5 to 30 mins by LC/MS/MS method; assay type: ADME, Canis lupus familiaris; conditions: read-out: CLH
[7] = Ratio of drug level in brain to plasma in BALB/c mouse at 30 mg/kg, po after 6 hrs by LC/MS/MS method; assay type: ADME, organism-based; set-up: dose 30 mg/kg, route oral; conditions: read-out: BPR
In short: (§1)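 BALB/c mice received a single oral dose of 30 mg/kg. Drug concentrations in lung, brain and plasma were measured at multiple time points over 6 h. Mean tissue levels are expressed as a lung/plasma/brain ratio, with plasma set to 1.0.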

[8] = Apparent clearance in BALB/c mouse at 10 mg/kg, po after 24 hrs by LC/MS/MS method; assay type: ADME, organism-based; set-up: dose 10 mg/kg, route oral; conditions: BALB/c, in vivo, read-out: CL(app)
[9] = Intrinsic clearance in monkey liver microsomes assessed per mg protein at 1 uM in presence of NADPH after 0.5 to 30 mins by LC/MS/MS method; assay type: ADME, Macaca mulatta; conditions: rhesus monkey, read-out: CLH
Cytochrome P450 1A2 = target: T2, Cytochrome P450 1A2 (Homo sapiens, UniProt P05177); experiment: Inhibition of CYP1A2 in human hepatic microsomes after 20 mins by LC/MS/MS method; assay type: ADME, Liver
T2 sequence (P05177 whole entry): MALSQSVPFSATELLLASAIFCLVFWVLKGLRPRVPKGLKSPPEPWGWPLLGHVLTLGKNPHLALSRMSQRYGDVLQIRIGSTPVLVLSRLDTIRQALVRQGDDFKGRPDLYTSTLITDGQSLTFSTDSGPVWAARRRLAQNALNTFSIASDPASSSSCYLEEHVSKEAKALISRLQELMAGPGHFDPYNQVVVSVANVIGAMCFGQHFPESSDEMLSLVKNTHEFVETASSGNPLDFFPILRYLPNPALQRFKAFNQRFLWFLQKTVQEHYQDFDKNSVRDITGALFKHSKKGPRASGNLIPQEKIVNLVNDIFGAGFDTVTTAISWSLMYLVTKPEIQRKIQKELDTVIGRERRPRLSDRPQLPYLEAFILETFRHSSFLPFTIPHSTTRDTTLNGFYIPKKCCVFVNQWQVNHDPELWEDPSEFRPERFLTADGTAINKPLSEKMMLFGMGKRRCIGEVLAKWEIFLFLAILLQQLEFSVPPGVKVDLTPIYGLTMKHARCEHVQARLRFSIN

[10] = AUC (0 to infinity) in BALB/c mouse at 10 mg/kg, po after 24 hrs by LC/MS/MS method; assay type: ADME, organism-based, Plasma; set-up: dose 10 mg/kg, route oral, time infinity; conditions: BALB/c, plasma
Cytochrome P450 3A4 = Cytochrome P450 3A4 (Homo sapiens, UniProt P08684); experiment: Inhibition of CYP3A4 in human hepatic microsomes after 20 mins by LC/MS/MS method; assay type: ADME, Liver
Cytochrome P450 2D6 = Cytochrome P450 2D6 (Homo sapiens, UniProt P10635); experiment: Inhibition of CYP2D6 in human hepatic microsomes after 20 mins by LC/MS/MS method; assay type: ADME, Liver
[11] = Ratio of drug level in lung to plasma in BALB/c mouse at 30 mg/kg, po after 6 hrs by LC/MS/MS method; assay type: ADME, organism-based; set-up: dose 30 mg/kg, route oral
In short: as §1

[12] = Oral bioavailability in BALB/c mouse at 10 mg/kg after 24 hrs by LC/MS/MS method; assay type: ADME, organism-based; conditions: in vivo
NCI-H1975 [13] = experiment: Antitumor activity against human NCI-H1975 cells xenografted in nude mouse assessed as reduction in tumor growth at 30 mg/kg/day, ig relative to untreated control; assay type: functional; conditions: route intragastric
[14] = Intrinsic clearance in rat liver microsomes assessed per mg protein at 1 uM in presence of NADPH after 0.5 to 30 mins by LC/MS/MS method; assay type: ADME; conditions: read-out: CLH
[15] = Intrinsic clearance in human liver microsomes assessed per mg protein at 1 uM in presence of NADPH after 0.5 to 30 mins by LC/MS/MS method; assay type: ADME; conditions: read-out: CLH
Cytochrome P450 2C19 = Cytochrome P450 2C19 (Homo sapiens, UniProt P33261); experiment: Inhibition of CYP2C19 in human hepatic microsomes after 20 mins by LC/MS/MS method; assay type: ADME, Liver
Mus musculus = experiment: Apparent volume of distribution in BALB/c mouse at 10 mg/kg, po after 24 hrs by LC/MS/MS method; assay type: ADME, organism-based; set-up: dose 10 mg/kg, route oral; conditions: in vivo
hERG (KCNH2) [16] = target: T1, hERG (KCNH2); experiment: Inhibition of human ERG assessed as reduction in channel currents at 1 uM
[17] = Cmax in BALB/c mouse at 10 mg/kg, po after 24 hrs by LC/MS/MS method; assay type: ADME, organism-based; set-up: dose 10 mg/kg, route oral; conditions: in vivo
[18] = Intrinsic clearance in mouse liver microsomes assessed per mg protein at 1 uM in presence of NADPH after 0.5 to 30 mins by LC/MS/MS method; assay type: ADME; conditions: read-out: CLH
hERG (KCNH2) [19] = target: T1, hERG (KCNH2); experiment: Inhibition of human ERG assessed as reduction in channel currents at 0.1 uM

Epidermal growth factor receptor (Homo sapiens, UniProt P00533, T790M), sequence (P00533 25-1210 T790M limits assumed): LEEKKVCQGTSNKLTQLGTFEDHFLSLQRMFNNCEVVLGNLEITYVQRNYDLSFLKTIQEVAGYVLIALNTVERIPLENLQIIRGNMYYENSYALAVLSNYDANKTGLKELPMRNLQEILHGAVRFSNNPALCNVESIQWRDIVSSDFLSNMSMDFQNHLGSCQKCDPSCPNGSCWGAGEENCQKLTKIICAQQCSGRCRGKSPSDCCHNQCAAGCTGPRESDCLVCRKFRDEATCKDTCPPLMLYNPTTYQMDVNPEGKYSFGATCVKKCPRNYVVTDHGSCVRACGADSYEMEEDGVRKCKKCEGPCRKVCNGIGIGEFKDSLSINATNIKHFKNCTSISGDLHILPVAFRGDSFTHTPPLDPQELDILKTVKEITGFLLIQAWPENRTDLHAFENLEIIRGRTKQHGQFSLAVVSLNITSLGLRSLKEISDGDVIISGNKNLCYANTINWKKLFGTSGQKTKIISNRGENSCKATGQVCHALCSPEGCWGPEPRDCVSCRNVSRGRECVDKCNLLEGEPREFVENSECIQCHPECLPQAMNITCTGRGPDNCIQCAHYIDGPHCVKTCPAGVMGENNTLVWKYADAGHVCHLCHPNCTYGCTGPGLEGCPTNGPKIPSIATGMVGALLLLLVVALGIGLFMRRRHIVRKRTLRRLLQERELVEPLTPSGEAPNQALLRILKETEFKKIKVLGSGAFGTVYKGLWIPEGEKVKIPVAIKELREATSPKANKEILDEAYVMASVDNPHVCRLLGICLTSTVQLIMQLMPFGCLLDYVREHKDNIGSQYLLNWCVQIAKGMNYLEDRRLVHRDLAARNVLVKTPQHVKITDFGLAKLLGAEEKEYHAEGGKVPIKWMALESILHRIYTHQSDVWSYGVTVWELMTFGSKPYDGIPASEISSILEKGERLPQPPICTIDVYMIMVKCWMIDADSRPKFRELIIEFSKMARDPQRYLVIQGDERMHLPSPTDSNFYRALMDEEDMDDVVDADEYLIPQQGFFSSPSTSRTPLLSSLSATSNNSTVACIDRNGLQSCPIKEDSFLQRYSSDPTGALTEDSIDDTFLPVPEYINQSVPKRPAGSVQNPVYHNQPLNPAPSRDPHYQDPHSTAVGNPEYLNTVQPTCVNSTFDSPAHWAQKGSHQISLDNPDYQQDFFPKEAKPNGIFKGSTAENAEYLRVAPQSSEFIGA
Epidermal growth factor receptor (Homo sapiens, UniProt P00533), sequence (P00533 whole entry): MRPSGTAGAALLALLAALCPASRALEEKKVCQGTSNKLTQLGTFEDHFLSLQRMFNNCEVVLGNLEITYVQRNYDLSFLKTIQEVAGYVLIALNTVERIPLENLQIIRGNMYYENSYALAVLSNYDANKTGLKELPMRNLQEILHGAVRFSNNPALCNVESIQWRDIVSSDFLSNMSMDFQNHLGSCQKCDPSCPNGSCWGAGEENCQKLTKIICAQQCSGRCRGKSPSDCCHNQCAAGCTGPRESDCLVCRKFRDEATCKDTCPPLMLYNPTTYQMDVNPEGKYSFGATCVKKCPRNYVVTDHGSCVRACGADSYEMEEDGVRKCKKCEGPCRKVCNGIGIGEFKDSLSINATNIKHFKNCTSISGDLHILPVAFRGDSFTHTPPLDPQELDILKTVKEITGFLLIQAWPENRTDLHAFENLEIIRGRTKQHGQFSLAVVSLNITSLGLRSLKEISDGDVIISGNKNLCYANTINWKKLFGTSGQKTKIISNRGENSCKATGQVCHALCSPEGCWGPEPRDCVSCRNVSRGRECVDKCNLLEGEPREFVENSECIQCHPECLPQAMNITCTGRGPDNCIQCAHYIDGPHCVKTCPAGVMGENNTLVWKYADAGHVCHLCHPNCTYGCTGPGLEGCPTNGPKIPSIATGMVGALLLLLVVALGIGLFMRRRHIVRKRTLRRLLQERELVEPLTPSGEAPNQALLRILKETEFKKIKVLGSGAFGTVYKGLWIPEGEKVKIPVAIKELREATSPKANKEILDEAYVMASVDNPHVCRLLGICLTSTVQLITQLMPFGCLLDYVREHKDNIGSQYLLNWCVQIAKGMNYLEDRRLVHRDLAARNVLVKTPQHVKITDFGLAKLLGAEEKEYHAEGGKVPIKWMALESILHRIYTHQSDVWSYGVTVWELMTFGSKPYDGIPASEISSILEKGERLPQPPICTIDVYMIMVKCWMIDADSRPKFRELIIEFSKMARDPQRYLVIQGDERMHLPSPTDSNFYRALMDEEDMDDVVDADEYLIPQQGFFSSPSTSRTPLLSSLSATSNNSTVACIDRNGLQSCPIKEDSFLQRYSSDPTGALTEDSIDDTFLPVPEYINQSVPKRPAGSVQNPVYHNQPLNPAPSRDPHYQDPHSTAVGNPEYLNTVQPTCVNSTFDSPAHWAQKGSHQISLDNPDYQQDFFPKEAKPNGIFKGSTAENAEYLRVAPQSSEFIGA
T1 sequence (Q12809 whole entry): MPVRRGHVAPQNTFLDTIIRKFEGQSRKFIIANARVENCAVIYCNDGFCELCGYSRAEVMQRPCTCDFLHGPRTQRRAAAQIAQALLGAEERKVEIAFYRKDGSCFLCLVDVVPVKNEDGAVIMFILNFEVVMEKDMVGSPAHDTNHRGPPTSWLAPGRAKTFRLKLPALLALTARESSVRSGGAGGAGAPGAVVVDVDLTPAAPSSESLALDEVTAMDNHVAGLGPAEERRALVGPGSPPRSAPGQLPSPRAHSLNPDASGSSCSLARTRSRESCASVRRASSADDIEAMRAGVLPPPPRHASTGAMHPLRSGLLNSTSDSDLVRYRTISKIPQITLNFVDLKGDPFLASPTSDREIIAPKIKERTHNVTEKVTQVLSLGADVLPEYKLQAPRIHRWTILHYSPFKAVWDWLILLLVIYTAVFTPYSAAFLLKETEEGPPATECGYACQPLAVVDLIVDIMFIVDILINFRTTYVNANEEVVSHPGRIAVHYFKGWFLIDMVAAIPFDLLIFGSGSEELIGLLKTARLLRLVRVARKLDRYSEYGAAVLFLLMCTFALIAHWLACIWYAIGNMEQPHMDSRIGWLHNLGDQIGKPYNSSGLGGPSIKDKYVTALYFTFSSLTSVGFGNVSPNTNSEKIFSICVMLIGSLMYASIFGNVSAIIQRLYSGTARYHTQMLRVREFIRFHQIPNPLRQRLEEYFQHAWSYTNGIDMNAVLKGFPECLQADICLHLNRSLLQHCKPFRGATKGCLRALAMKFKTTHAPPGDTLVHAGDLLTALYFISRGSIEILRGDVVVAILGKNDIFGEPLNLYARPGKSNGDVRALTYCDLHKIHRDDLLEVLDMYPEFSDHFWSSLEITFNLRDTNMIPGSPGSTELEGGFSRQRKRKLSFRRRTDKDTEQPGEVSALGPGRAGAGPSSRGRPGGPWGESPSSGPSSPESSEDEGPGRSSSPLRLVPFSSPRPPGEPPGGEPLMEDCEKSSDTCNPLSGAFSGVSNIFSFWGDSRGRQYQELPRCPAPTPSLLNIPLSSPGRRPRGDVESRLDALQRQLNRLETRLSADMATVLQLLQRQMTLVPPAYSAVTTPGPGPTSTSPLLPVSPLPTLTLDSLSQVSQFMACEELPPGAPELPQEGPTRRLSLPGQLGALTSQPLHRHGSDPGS
Receptor tyrosine-protein kinase erbB-2, sequence (P04626 whole entry): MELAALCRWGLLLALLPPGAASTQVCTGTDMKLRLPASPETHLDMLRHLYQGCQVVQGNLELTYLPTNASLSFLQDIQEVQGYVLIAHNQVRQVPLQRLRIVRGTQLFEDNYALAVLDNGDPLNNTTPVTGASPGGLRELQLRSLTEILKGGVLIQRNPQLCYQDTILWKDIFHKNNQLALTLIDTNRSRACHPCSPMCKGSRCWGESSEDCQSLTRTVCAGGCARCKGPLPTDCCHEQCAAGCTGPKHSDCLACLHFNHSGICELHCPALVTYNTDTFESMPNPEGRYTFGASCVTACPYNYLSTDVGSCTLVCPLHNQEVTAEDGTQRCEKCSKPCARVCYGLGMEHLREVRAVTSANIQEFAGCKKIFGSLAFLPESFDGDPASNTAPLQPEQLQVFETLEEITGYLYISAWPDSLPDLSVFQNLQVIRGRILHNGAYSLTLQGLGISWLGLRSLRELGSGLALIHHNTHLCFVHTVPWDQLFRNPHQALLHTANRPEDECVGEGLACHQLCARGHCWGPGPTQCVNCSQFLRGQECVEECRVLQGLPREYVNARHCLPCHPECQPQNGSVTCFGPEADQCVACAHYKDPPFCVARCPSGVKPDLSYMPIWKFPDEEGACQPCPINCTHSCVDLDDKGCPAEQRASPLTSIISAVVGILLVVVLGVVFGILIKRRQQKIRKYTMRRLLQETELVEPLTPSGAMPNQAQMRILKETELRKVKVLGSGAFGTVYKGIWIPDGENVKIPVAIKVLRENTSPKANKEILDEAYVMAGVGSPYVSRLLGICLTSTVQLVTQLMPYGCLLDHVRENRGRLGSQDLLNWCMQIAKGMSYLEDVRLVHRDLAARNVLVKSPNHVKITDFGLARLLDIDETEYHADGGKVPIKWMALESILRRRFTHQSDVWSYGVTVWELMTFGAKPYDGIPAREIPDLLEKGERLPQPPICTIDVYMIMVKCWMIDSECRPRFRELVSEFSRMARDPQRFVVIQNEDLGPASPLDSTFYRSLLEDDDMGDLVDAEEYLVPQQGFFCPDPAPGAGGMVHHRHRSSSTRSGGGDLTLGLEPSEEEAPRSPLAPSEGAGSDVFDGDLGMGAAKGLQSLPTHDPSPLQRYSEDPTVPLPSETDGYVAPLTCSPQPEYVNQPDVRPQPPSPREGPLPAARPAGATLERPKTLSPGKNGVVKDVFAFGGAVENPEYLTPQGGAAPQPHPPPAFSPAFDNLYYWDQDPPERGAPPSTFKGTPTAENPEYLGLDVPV

Q: With `CCOc1cc2ncnc(Nc3ccc(OCc4ccccn4)c(Cl)c3)c2cc1NC(=O)/C(F)=C\CN(C)C` as the compound, how does the pIC50 (NCI-H1975 [1]) read?
A: The pIC50 was 5.95.

Q: Which results are given for `CCOc1cc2ncnc(Nc3ccc(OCC4CC4)c(Cl)c3)c2cc1NC(=O)/C(F)=C/CN(C)C`?
A: pIC50 (A-431): 6.12; pIC50 [2]: 8.44; pIC50 (NCI-H1975 [1]): 5.92; pIC50 [3]: 8.46

Q: With `COc1cc2ncnc(Nc3ccc(F)c(Cl)c3)c2cc1NC(=O)/C(F)=C/CN1CCOCC1` as the compound, how does the pIC50 (A-431) read?
A: Its pIC50 is 5.58.

Q: What about the pIC50 (NCI-H1975 [1]) of the same compound?
A: The pIC50 was 5.69.

Q: And the pIC50 [4]?
A: Its pIC50 is 5.81.

Q: And the pIC50 [3]?
A: Its pIC50 is 7.22.

Q: With `CCOc1cc2ncnc(Nc3ccc(OCc4ccccn4)c(Cl)c3)c2cc1NC(=O)/C(F)=C/CN(C)C` as the compound, how does the pIC50 (Cytochrome P450 2C9) read?
A: Its pIC50 is less than 5.00.

Q: What about the inhibition at 10 µM (hERG (KCNH2) [5]) of the same compound?
A: The inhibition at 10 µM was 3.06%.

Q: What about the microsomal CLint at 1 µM [6] of the same compound?
A: The microsomal CLint at 1 µM was 95 µL/min/mg.

Q: What about the Kp at 6 h [7] of the same compound?
A: Its Kp at 6 h is 0.29.

Q: What about the CL/F [8] of the same compound?
A: Its CL/F is 20 mL/min/kg.

Q: And the microsomal CLint at 1 µM [9]?
A: The microsomal CLint at 1 µM was 97 µL/min/mg.

Q: What about the pIC50 (A-431) of the same compound?
A: Its pIC50 is 6.47.

Q: What about the pIC50 [2] of the same compound?
A: Its pIC50 is 9.74.

Q: What about the pIC50 (Cytochrome P450 1A2) of the same compound?
A: Its pIC50 is less than 5.00.

Q: What about the AUC(0-inf) [10] of the same compound?
A: Its AUC(0-inf) is 16.6 µM·h.

Q: And the pIC50 (Cytochrome P450 3A4)?
A: Its pIC50 is less than 5.00.

Q: What about the pIC50 (Cytochrome P450 2D6) of the same compound?
A: The pIC50 was less than 5.00.

Q: And the Kp at 6 h [11]?
A: Its Kp at 6 h is 11.

Q: What about the bioavailability [12] of the same compound?
A: The bioavailability was 89.4%.

Q: What about the T/C (NCI-H1975 [13]) of the same compound?
A: Its T/C is 15.6%.

Q: What about the pIC50 [4] of the same compound?
A: The pIC50 was 8.86.

Q: And the microsomal CLint at 1 µM [14]?
A: Its microsomal CLint at 1 µM is 33 µL/min/mg.

Q: What about the pIC50 [3] of the same compound?
A: Its pIC50 is 8.42.

Q: And the microsomal CLint at 1 µM [15]?
A: The microsomal CLint at 1 µM was 27 µL/min/mg.

Q: And the pIC50 (Cytochrome P450 2C19)?
A: The pIC50 was less than 5.00.

Q: What about the Vz (Mus musculus) of the same compound?
A: Its Vz is 3.94 L/kg.

Q: And the inhibition at 1 µM (hERG (KCNH2) [16])?
A: The inhibition at 1 µM was 0%.

Q: And the Cmax [17]?
A: The Cmax was 2660 nM.

Q: What about the microsomal CLint at 1 µM [18] of the same compound?
A: Its microsomal CLint at 1 µM is 47 µL/min/mg.

Q: Which inhibition at 10 µM (hERG (KCNH2) [5]) does the source give for `CN(C)C/C=C(/F)C(=O)Nc1cc2c(Nc3ccc(F)c(Cl)c3)ncnc2cc1O[C@H]1CCOC1` here?
A: Its inhibition at 10 µM is 39.5%.

Q: What about the pIC50 (A-431) of the same compound?
A: Its pIC50 is 5.51.

Q: What about the pIC50 (NCI-H1975 [1]) of the same compound?
A: Its pIC50 is 5.82.

Q: And the pIC50 [4]?
A: The pIC50 was 7.01.

Q: And the pIC50 [3]?
A: Its pIC50 is 7.59.

Q: What about the inhibition at 1 µM (hERG (KCNH2) [16]) of the same compound?
A: Its inhibition at 1 µM is 6.37%.

Q: With `O=C(Nc1cc2c(Nc3ccc(F)c(Cl)c3)ncnc2cc1O[C@H]1CCOC1)/C(F)=C\CN1CCCCC1` as the compound, how does the pIC50 (A-431) read?
A: Its pIC50 is 5.74.

Q: What about the pIC50 [2] of the same compound?
A: The pIC50 was 8.59.

Q: And the pIC50 (NCI-H1975 [1])?
A: Its pIC50 is 6.15.

Q: With `CCOc1cc2ncnc(Nc3ccc(OCC4CC4)c(Cl)c3)c2cc1NC(=O)/C(F)=C\CN(C)C` as the compound, how does the pIC50 (A-431) read?
A: The pIC50 was 5.87.

Q: What about the pIC50 [2] of the same compound?
A: Its pIC50 is 7.95.

Q: And the pIC50 (NCI-H1975 [1])?
A: The pIC50 was 5.53.

Q: With `COc1cc2ncnc(Nc3cccc(Br)c3)c2cc1NC(=O)/C(F)=C\CN(C)C` as the compound, how does the pIC50 (A-431) read?
A: The pIC50 was 5.92.

Q: And the pIC50 [2]?
A: The pIC50 was 8.30.

Q: And the pIC50 (NCI-H1975 [1])?
A: The pIC50 was 5.39.

Q: With `CCOc1cc2ncnc(Nc3ccc(Oc4ccc(C)nc4)c(Cl)c3)c2cc1NC(=O)/C(F)=C\CN(C)C` as the compound, how does the pIC50 (A-431) read?
A: Its pIC50 is 5.23.

Q: What about the pIC50 [2] of the same compound?
A: The pIC50 was 8.02.

Q: What about the pIC50 (NCI-H1975 [1]) of the same compound?
A: Its pIC50 is 5.53.

Q: With `O=C(Nc1cc2c(Nc3ccc(F)c(Cl)c3)ncnc2cc1O[C@H]1CCOC1)/C(F)=C\CN1CCOCC1` as the compound, how does the pIC50 (A-431) read?
A: The pIC50 was 4.96.

Q: And the pIC50 (NCI-H1975 [1])?
A: Its pIC50 is 5.52.

Q: Which inhibition at 0.1 µM (hERG (KCNH2) [19]) does the source give for `COc1cc(N)c(Cl)cc1C(=O)NC1CCN(CCCOc2ccc(F)cc2)CC1OC` (centres undefined) [CISAPRIDE] here?
A: Its inhibition at 0.1 µM is 65.5%.

Q: What about the inhibition at 1 µM (hERG (KCNH2) [16]) of the same compound?
A: The inhibition at 1 µM was 92.4%.

Q: With `COc1cc2ncnc(Nc3cccc(Br)c3)c2cc1NC(=O)/C(F)=C/CN(C)C` as the compound, how does the pIC50 (A-431) read?
A: Its pIC50 is 5.68.

Q: And the pIC50 [2]?
A: Its pIC50 is 8.59.

Q: What about the pIC50 (NCI-H1975 [1]) of the same compound?
A: Its pIC50 is 5.48.

Q: And the pIC50 [3]?
A: Its pIC50 is 8.08.
